From PubChem
ABCB1 inh: ABCB1 efflux pump inhibitors, primary screen, cell-based, multiplex, flow cytometry, ABCG2 counter-screen; ATP-dependent translocase ABCB1 (Homo sapiens), P08183; CCRF-Adr cells, JC-1 efflux; inhibition, % at 6.6 µM; 0.067% of 190,000 active; AID 1326, 2008; in the data active = inhibition above about 40%;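 note: higher value means more JC-1 retained so stronger ABCB1 efflux block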
ROMK mod: ROMK potassium channel modulators, primary screen, cell-based, thallium flux, MLSMR library | Tet-inducible ROMK, thallium flux fluorescence; actives lie on both sides | B-score at 10 µM | 2% of 130,000 active | AID 1918, 2009;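 active = signal ratio slope over the read window, or its plate-corrected B-score, at least 3 SD from the plate mean, either direction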;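 note: B-score of the F/F0 ratio slope over 7 to 12 s after thallium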
Target sequence (P48048 whole entry, looked up): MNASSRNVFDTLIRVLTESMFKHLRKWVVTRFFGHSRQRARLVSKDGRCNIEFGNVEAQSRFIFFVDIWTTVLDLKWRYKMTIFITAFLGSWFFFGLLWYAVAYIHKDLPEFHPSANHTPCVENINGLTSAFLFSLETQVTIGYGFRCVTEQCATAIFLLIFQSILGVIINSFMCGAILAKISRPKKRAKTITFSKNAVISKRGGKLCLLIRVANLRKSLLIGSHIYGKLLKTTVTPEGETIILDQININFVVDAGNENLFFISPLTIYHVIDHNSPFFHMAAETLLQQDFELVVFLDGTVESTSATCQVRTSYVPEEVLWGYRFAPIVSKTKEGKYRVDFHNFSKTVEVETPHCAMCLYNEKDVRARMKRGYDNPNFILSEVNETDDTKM
sdo1 growth: growth rescue of sdo1-depleted yeast, primary screen, S. cerevisiae, bone marrow failure model; S. cerevisiae sdo1-depleted JHY4D growth rescue, OD600 30 h; active compounds read high; pdr5 snq2 efflux-pump mutant strain; z-score at 10 µM; 0.21% of 140,000 active; AID 817, 2007;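 active = z-score above 3 at both the 24 hr and the 30 hr optical density reads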
ABCG2 block: ABCG2 efflux pump inhibitors, primary screen, multiplex with ABCB1, IgMXP3 cells, flow cytometry; Broad substrate specificity ATP-binding cassette transporter ABCG2 (Homo sapiens), Q9UNQ0; JC-1 efflux; inhibition, % at 6.6 µM; 0.1% of 190,000 active; AID 1325, 2008;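 active = inhibition above 80%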
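System: two drug-resistant human cell lines, ABCG2 and ABCB1; controls: nicardipine high and DMSO low controls; times: 10 min exposure at 25 °C with rotation, no wash; detection: flow cytometry of retained JC-1 fluorescence; read-out basis: percent efflux inhibition, scaled nicardipine 100% to DMSO 0%; doses: one concentration, 6.6 µM final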
Autophagy mod: autophagy modulators in MEF cells, primary screen, imaging, high-content, MEF GFP-LC3 | 0.98% of 190,000 active | AID 463193, 2010 | MEF GFP-LC3 puncta imaging; test concentration mostly 10 µM | calls only at 10 µM (by protocol);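 active = percentage of spot-positive cells more than 3 SD above its plate mean, without a fluorescence outlier flag or 80% toxicity; inconclusive = no clear call, values can overlap the other calls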
Ins promoter up: insulin promoter activators in MIN6 cells, imaging, high-content screening, mouse beta cells. 0.3% of 190,000 active. z-score at 5 µM. MIN6 insulin promoter-GFP reporter; active compounds read high;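 active = z-score above 3 at 5 µM with at least 500 cells counted in the well; inconclusive = wells under 500 cells, flagged as cytotoxic or low count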
ROMK retest: ROMK channel modulator hit retest, confirmation, cell-based, thallium flux, duplicate, resupplied hits. fluorescence ratio; active compounds read low. shares compounds with ROMK mod. AID 1917, 2009. normalized thallium flux (F/F0 slope) at 10 µM. 54% of 3,000 active;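 active = Flux at 10 µM at least 3 SD below or above vehicle control mean in one or both replicates; inconclusive = no clear call, values can overlap the other calls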
A number is an active result; n = inactive; u = inconclusive; x = no result shown; + = active, no number; ! = a repeat was not active. Hits are enriched below; roughly 2.3% of the tested compounds scored in any of these assays.

SMILES	ABCB1 inh	ROMK mod	sdo1 growth	ABCG2 block	Autophagy mod	Ins promoter up	ROMK retest
Cc1cc(C(C)(C)C)cc(S(=O)(=O)Nc2cccc(C(=O)O)c2)c1C	n	4.74	n	n	n	n	n
CCOc1cc(C)c(S(=O)(=O)NC2CC(C)(C)NC(C)(C)C2)cc1C	n	-3.5	x	n	n	n	0.066
COC(=O)/C=C1\C(=O)N(c2nc3ccc(OC)cc3s2)C(=S)N1c1ccc(F)cc1	n	x	n	n	n	n	x
O=C(CSc1ncn[nH]1)Nc1ccccc1C(=O)O	n	x	n	n	n	n	x
S=C1N(c2ccccc2)CN(CCN2CCOCC2)CN1c1ccccc1	x	x	x	x	x	n	x
O=C(Nc1ccc(Cl)cc1)N1N=CCC1c1ccccc1 (stereo not drawn)	x	-3.08	x	x	x	n	0.0639
COc1cc(CNCCNC(=O)c2nonc2N)ccc1OCc1ccc(Cl)cc1	n	-3.1	x	n	n	n	0.053
Cc1c(C(=O)O)oc2ccc(S(=O)(=O)NCc3ccc4c(c3)OCO4)cc12	n	x	n	n	n	n	n
CN1\C(=C/C=C/C=C/C=[N+](C)C)C(C)(C)c2ccccc21	n	-3.6	x	n	+	u	0.051
CC1(C)NC(=O)N(CC(O)COc2ccccc2C(=O)Nc2ccccc2)C1=O (stereo not drawn)	n	n	n	n	n	n	x
CSc1cccc(NC(=O)C2CCCN2S(=O)(=O)c2ccc(Br)s2)c1 (stereo not drawn)	n	-3.07	n	n	n	n	0.0613
C=CCN1C(c2ccccc2)=CS/C1=C(\C#N)c1nnc2n1CCCCC2	n	x	n	n	n	n	x
CC(=O)Nc1nc(C2CC2)cc(-c2ccccc2)c1C#N	n	n	x	n	n	n	x
CC(=O)NNS(=O)(=O)c1ccc(-c2cc(C(F)(F)F)n(C)n2)s1	x	x	x	x	x	n	x
Cc1cc(NS(=O)(=O)c2ccccc2)c(C)c(Cl)c1O	n	x	n	n	x	n	x
COc1ccc(-n2c(O)c(/C=N/NS(=O)(=O)c3ccc(C)cc3)c3ccccc3c2=O)cc1OC	n	-5.05	n	n	n	n	u
CN(N)C(=S)Nc1ccc(F)cc1	n	x	x	n	n	n	x
CC(NC(=O)CSc1nnc(-c2cccc(S(=O)(=O)N3CCCCC3)c2)o1)C12CC3CC(CC(C3)C1)C2 (stereo not drawn)	n	-3.8	n	n	n	n	0.066
COc1ccc(C(=O)C2CCCN(C(=O)/C=C/c3ccccn3)C2)c(C)c1 (stereo not drawn)	n	n	x	n	n	n	x
COc1cccc(-c2nnc(SCC(=O)Nc3cc(C)ccc3OC)n2N)c1	n	x	n	n	n	n	u
CCOC(=O)N1CCC(N(CCCOC)C(=O)Nc2cccc(OC)c2)CC1	n	n	n	n	n	n	x
Cc1ccc(N=Cc2cc(Br)cc(Cl)c2O)cc1	n	3.44	x	n	n	n	0.101
CCOC(=O)CC1CCCCN1Cc1nc(-c2ccc(F)c(OC)c2)oc1C (stereo not drawn)	n	-3.02	x	n	n	n	0.06
Cc1nc2cc(C(=O)OCC(=O)NC34CC5CC(CC(C5)C3)C4)ccc2n1-c1ccccc1	n	-3	n	n	n	n	0.065
O=C(CCl)N(c1ccccc1)c1c[nH]c2ccccc12	n	x	n	n	u	n	x
SMILES	ABCB1 inh	ROMK mod	sdo1 growth	ABCG2 block	Autophagy mod	Ins promoter up	ROMK retest
Cc1ccc(C(=O)OCC(=O)Nc2ccccc2)cc1NC(=O)c1ccco1	n	-5.4	n	n	n	n	n
COc1ccc(C2CC(c3ccccc3OC(=O)/C=C/c3ccccc3)=NN2C(C)=O)cc1 (stereo not drawn)	x	n	x	x	x	n	x
CC1CCCCN1C(=O)/C=C/c1ccccc1[N+](=O)[O-] (stereo not drawn)	n	n	x	n	n	x	x
CN1CC=C2C(C#N)=C(N)C(C#N)(C#N)[C@H](c3cccc(Cl)c3)C2C1 (stereo partly drawn)	n	-3.8	n	n	u	x	0.045
CCOC(=O)c1cnn(-c2ccccc2)c1NC(=O)CN1CCOCC1	x	n	x	x	x	n	x
COC(=O)c1ccc(C(=O)OC)c(NC(=O)CN(c2ccccc2)S(=O)(=O)N(C)C)c1	n	n	x	n	n	n	x
O=P(OC1CCCCC1)(OC1CCCCC1)C(Nc1ccccc1)c1cccnc1 (stereo not drawn)	x	x	x	x	x	n	u
Cc1csc2c(N3CCN(C(=O)Nc4ccc(OC(F)(F)F)cc4)CC3)ncnc12	x	x	x	x	x	n	n
COc1ccc(OCCOCCOc2ccc(C)cc2[N+](=O)[O-])cc1	n	n	n	n	n	n	x
C/C(=N\NC(=O)C1=NNC(=O)C1C)c1cccs1 (stereo not drawn)	n	n	x	n	n	n	x
O=C1C2CCCCN2C(=O)N1CCN1CCN(c2ccc([N+](=O)[O-])cc2)CC1 (stereo not drawn)	n	-2.8	n	n	n	n	0.047
Cc1cc(/C=N/NC(N)=O)c(C)n1-c1ccc(F)cc1	n	2.89	x	n	n	x	u
O=c1cc2c(nn1Cc1cccc([N+](=O)[O-])c1)-c1ccccc1CC2	n	-8.35	x	n	n	n	0.053
O=C(Nc1ccc(Cc2ccncc2)cc1)C1CCC(N2C(=O)C3CCCCC3C2=O)CC1 (stereo not drawn)	n	n	x	n	n	n	x
O=C(O)CCCCCCC1C(=O)NC(=O)N1CCC(O)C1CCCCC1 (stereo not drawn)	n	4	n	n	n	x	u
O=C(Cn1nc(CNc2ccc(Cl)cc2)[n+]2c1CCCCC2)c1ccc(Br)cc1	n	-3.72	n	n	n	n	0.0533
CCOC(=O)Nc1ccc(S(=O)(=O)Nc2nc(C)cc(C)n2)cc1	n	2.42	n	n	n	n	n
Clc1cncc(Cl)c1N/N=C/c1ccncc1	n	4.1	n	n	n	n	0.117
O=c1c([N+](=O)[O-])cc(C(F)(F)F)cn1Cc1c(Cl)cccc1Cl	n	x	n	n	n	x	n
O=C(Nc1ccc(Cl)cc1Cl)N1CCN(c2ncccn2)CC1	n	-3.8	x	n	n	n	n
COCCCNC(=O)c1c(N)n(/N=C/c2cccnc2)c2nc3ccccc3nc12	n	n	n	n	n	n	u
CN1CCN(C(=O)/C(C#N)=C/c2ccc(F)cc2)CC1	n	-2.7	x	n	n	x	0.047
Cc1ccc2[nH]cc(C(=O)CCl)c2c1	n	-4.2	n	n	n	n	0.0554
N#Cc1c(NCCN)nc(-c2ccccc2)c2c1CCCC2	n	-4.04	n	n	n	x	0.05
Cc1c(Cl)cccc1N1CC(C(=O)Nc2nccs2)CC1=O (stereo not drawn)	n	n	n	n	n	n	x
